The source made the active and inactive calls. No cut-off for these calls is given here.
What was measured:
[1] = biological target: T1, Serine/threonine-protein kinase Chk1 (Homo sapiens) (UniProt O14757); assay: Inhibition of human recombinant Chk1 at 10 uM
T1 sequence (whole entry): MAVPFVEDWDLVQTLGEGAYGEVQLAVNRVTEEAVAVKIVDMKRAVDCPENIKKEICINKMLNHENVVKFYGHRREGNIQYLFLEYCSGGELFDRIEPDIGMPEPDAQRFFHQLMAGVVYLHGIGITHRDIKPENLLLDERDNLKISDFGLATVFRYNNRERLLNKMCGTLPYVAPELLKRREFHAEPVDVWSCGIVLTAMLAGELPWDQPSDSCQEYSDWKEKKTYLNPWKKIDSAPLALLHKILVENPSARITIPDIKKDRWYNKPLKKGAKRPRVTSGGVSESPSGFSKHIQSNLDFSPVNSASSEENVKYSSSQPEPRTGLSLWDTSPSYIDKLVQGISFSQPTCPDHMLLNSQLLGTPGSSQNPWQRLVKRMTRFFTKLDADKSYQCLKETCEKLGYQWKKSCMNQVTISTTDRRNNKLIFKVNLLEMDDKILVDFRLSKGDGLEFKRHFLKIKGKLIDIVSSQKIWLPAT
Summary of the method: (§1)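 Chk1 activity measured by K-LISA checkpoint kit ELISA, following phosphorylation of a Cdc25 substrate peptide. Absorbance read at 450/540 nm. Inhibition calculated from activity with versus without compound. IC50 is the concentration inhibiting peptide phosphorylation. Values are the mean of three separate determinations.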

[2] = biological target: T2, Serine/threonine-protein kinase Chk1 (Homo sapiens, UniProt O14757); assay: Inhibition of human recombinant Chk1; summary of the method: as §1
T2 sequence (O14757 whole entry): T1 sequence (whole entry)

CCRF-CEM = assay: Cytotoxicity against human CCRF-CEM cells up to 10 uM after 48 hrs; type: functional, cell-based
Summary of the method: (§2)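 Cells grown in RPMI 1640 with 10% FBS at 37 °C, 5% CO2. Exponentially growing cells seeded, treated after 24 h with compound for 48 h. Viability read by CCK-8 (2 h development, absorbance 450 nm), expressed as percent of untreated control. Three separate experiments, each in triplicate.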

ML-1a = assay: Cytotoxicity against human ML-1a cells up to 10 uM after 48 hrs; type: functional, cell-based; summary of the method: as §2
[3] = biological target: Serine/threonine-protein kinase Chk2 (Homo sapiens) (UniProt O96017); assay: Inhibition of Chk2 at 0.1 uM
Summary of the method: (§3)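 Kinase panel run per ProfilerPro kit protocol. Compounds preincubated with enzyme 15 min at room temperature. Reaction started with peptide substrate (fixed 1.5 µM) and ATP at apparent Km, run 90 min, then stopped with termination buffer. Tested in duplicate. Read by microfluidic mobility-shift (Caliper), with product/(product+substrate) ratio as signal.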

[4] = biological target: T3, Calcium/calmodulin-dependent protein kinase type IV (Homo sapiens) (UniProt Q16566); assay: Inhibition of CAMK4 at 0.1 uM; summary of the method: as §3
T3 sequence (whole entry): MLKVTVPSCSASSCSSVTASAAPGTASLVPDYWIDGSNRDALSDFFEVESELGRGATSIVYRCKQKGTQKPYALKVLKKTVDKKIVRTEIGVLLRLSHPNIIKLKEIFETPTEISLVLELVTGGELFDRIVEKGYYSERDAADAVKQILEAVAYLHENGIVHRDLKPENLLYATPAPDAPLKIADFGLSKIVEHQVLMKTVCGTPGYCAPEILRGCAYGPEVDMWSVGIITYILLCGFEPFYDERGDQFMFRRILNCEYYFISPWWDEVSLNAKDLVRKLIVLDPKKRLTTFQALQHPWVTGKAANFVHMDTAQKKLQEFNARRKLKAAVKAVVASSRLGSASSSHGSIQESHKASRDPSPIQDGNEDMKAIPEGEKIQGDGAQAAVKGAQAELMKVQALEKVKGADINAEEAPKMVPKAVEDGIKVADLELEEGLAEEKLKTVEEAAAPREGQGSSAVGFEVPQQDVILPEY

[5] = biological target: Serine/threonine-protein kinase MARK1 (Homo sapiens) (UniProt Q9P0L2); assay: Inhibition of MARK1 at 0.1 uM; summary of the method: as §3
[6] = biological target: Serine/threonine-protein kinase pim-2 (Homo sapiens) (UniProt Q9P1W9); assay: Inhibition of PIM2 at 0.1 uM; summary of the method: as §3
[7] = biological target: T4, 5'-AMP-activated protein kinase subunit beta-1 (Homo sapiens) (UniProt Q9Y478); assay: Inhibition of AMPK at 0.1 uM; summary of the method: as §3
T4 sequence (whole entry): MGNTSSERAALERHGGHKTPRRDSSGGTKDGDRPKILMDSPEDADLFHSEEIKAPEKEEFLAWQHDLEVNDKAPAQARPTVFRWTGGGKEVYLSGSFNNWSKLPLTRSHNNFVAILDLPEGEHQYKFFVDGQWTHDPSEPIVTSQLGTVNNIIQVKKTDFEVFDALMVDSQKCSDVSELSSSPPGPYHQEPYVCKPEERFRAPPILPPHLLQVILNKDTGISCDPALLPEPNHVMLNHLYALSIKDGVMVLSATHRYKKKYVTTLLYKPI

[8] = Inhibition of CAMK2 at 0.1 uM; summary of the method: as §3
[9] = biological target: T5, Aurora kinase A (Homo sapiens) (UniProt O14965); assay: Inhibition of aurora A at 0.1 uM; summary of the method: as §3
T5 sequence (whole entry): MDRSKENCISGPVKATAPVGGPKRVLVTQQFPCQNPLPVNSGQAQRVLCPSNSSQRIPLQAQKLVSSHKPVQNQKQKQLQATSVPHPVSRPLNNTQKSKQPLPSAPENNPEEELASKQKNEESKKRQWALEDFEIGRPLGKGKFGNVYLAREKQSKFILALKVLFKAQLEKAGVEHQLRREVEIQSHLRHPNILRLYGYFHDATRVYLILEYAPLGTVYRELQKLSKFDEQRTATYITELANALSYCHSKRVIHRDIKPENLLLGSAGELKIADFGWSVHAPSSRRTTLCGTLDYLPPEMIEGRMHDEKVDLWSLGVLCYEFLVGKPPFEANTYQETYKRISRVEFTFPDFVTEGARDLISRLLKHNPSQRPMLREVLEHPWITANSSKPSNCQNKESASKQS

[10] = biological target: T6, Serine/threonine-protein kinase D2 (Homo sapiens) (UniProt Q9BZL6); assay: Inhibition of PKD2 at 0.1 uM; summary of the method: as §3
T6 sequence (whole entry): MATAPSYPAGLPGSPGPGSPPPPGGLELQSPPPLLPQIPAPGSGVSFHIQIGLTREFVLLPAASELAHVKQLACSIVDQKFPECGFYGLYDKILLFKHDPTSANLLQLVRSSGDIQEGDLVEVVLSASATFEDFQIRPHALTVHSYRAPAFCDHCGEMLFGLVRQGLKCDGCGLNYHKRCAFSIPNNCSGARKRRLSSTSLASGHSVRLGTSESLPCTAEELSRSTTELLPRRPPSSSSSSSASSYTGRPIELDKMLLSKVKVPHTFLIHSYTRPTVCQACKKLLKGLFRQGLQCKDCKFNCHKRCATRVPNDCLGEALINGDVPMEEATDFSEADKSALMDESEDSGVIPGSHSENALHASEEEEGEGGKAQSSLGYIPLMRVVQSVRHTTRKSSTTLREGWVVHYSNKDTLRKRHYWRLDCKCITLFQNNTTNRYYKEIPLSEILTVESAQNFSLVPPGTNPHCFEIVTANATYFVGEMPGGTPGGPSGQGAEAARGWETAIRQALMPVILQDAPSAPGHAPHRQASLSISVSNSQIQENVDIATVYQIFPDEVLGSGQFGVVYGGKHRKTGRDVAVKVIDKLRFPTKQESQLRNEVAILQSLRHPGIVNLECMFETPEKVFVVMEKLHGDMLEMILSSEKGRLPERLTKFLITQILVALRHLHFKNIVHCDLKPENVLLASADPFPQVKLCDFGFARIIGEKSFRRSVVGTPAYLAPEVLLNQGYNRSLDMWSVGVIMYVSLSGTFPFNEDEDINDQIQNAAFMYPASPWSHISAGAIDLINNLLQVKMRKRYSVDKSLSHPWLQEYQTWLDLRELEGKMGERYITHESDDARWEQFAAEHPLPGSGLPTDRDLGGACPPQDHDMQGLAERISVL

HeLa = assay: Cytotoxicity against human HeLa cells assessed as potentiation of SN-38-induced induction of DNA damaging activity at 5 uM after 48 hrs; type: functional
Summary of the method: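 HeLa cells kept in MEM with 10% FBS and 1% nonessential amino acids at 37 °C, 5% CO2. Seeded cells treated after 24 h with SN-38, with or without test compound, for 48 h. Live cells measured by CCK-8 (2 h, A450), viability as percent of untreated control. Three experiments in triplicate.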

Serine/threonine-protein kinase MARK1 (Homo sapiens), sequence (Q9P0L2 whole entry, looked up): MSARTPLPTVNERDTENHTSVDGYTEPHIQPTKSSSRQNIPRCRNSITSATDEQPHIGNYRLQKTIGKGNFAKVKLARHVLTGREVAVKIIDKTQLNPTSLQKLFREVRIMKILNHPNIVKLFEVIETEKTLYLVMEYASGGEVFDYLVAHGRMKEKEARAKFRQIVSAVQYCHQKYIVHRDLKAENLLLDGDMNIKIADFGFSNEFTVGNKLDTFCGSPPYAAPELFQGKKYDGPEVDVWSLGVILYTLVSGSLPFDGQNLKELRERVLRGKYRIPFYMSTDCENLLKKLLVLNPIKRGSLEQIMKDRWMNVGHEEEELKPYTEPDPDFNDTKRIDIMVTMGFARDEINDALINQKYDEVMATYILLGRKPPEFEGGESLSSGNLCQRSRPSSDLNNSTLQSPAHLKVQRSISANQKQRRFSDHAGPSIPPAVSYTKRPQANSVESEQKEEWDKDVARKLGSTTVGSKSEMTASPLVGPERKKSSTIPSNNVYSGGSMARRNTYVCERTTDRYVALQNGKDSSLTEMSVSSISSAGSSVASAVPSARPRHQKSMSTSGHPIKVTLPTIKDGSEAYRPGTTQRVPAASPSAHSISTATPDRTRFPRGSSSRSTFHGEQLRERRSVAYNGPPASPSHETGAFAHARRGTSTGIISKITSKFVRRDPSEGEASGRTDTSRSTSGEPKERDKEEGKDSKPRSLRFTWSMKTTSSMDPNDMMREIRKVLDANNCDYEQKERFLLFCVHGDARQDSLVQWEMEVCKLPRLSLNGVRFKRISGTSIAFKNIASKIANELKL
Serine/threonine-protein kinase pim-2 (Homo sapiens), sequence (Q9P1W9 whole entry, looked up): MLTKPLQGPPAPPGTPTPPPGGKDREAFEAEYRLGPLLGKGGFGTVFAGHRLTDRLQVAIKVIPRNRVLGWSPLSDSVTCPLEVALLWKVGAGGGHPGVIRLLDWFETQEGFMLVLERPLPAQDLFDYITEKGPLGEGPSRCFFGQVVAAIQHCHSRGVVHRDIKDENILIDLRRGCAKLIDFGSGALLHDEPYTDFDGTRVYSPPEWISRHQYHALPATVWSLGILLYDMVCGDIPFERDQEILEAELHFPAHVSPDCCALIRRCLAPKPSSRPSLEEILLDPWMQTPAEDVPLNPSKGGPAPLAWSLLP
Serine/threonine-protein kinase Chk2 (Homo sapiens), sequence (O96017 whole entry): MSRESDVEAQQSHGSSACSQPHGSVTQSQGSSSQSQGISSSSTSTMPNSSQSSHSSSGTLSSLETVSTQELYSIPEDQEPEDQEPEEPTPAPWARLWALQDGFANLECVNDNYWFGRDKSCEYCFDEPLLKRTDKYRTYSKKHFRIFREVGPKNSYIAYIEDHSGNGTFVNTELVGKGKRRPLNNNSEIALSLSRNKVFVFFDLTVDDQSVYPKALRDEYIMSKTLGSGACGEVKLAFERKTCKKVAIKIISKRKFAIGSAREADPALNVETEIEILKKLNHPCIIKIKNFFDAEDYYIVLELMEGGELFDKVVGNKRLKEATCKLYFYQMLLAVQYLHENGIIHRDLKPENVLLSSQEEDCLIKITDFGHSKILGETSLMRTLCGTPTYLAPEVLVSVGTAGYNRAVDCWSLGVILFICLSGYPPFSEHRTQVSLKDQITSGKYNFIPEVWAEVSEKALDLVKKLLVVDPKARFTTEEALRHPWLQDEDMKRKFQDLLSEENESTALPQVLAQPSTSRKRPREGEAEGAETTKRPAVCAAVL

SMILES	inhibition [1] [%]	IC50 [2] [nM]	Activity (CCRF-CEM)	Activity (ML-1a)	also measured
N#Cc1cccc(CNC(=O)c2cc3c(c4c2[nH]c2ccccc24)C(=O)NC3=O)c1	48	–	–	–	–
NCCNC(=O)c1cccc(CNC(=O)c2cc3c(c4c2[nH]c2ccccc24)C(=O)NC3=O)c1	–	336	inactive	inactive	–
N=C(N)NCCNC(=O)c1cccc(CNC(=O)c2cc3c(c4c2[nH]c2ccc(O)cc24)C(=O)NC3=O)c1	–	2.8	inactive	inactive	–
N=C(N)NCCNC(=O)c1cccc(CNC(=O)c2cc3c(c4c2[nH]c2ccccc24)C(=O)NC3=O)c1	–	123	inactive	inactive	–
O=C1NC(=O)c2c1cc(C(=O)O)c1[nH]c3ccccc3c21	46	–	–	–	–
N=C(N)NCCCNC(=O)c1cccc(CNC(=O)c2cc3c(c4c2[nH]c2ccc(O)cc24)C(=O)NC3=O)c1	–	22	inactive	inactive	–
N=C(N)NCCCNC(=O)c1cccc(CNC(=O)c2cc3c(c4c2[nH]c2ccccc24)C(=O)NC3=O)c1	–	235	inactive	inactive	–
CC(C)(C)OC(=O)c1cc2c(c3c1[nH]c1ccccc13)C(=O)NC2=O	1	–	–	–	–
NC(=O)c1cccc(CNC(=O)c2cc3c(c4c2[nH]c2ccccc24)C(=O)NC3=O)c1	83	448	inactive	inactive	inhibition [3]: Active; inhibition [4]: Active; inhibition [5]: Active; inhibition [6]: Active; inhibition [7]: Active; inhibition [8]: Active; inhibition [9]: Active; inhibition [10]: Active
Cl.NCCNC(=O)c1cccc(CNC(=O)c2cc3c(c4c2[nH]c2ccc(O)cc24)C(=O)NC3=O)c1	–	31	inactive	inactive	fold change (FC) (HeLa): 4
NC(=O)c1ccc(CNC(=O)c2cc3c(c4c2[nH]c2ccccc24)C(=O)NC3=O)cc1	27	–	–	–	–
O=C1NC(=O)c2c1cc(C(=O)NCc1ccccc1)c1[nH]c3ccccc3c21	71	9000	–	–	–
CN[C@@H]1C[C@H]2O[C@@](C)([C@@H]1OC)n1c3ccccc3c3c4c(c5c6ccccc6n2c5c31)C(=O)N[C@H]4O	–	–	inactive	inactive	–
NCCCNC(=O)c1cccc(CNC(=O)c2cc3c(c4c2[nH]c2ccc(O)cc24)C(=O)NC3=O)c1	–	46	inactive	inactive	–
NCCCNC(=O)c1cccc(CNC(=O)c2cc3c(c4c2[nH]c2ccccc24)C(=O)NC3=O)c1	–	251	inactive	inactive	–
N#Cc1ccc(CNC(=O)c2cc3c(c4c2[nH]c2ccccc24)C(=O)NC3=O)cc1	46	–	–	–	–
